Active and inactive are the calls of the source. The rule behind the calls is not given here.
Columns and labels:
[1] = tested on: Trypanosoma brucei rhodesiense; experiment: Antiprotozoal activity against Trypanosoma brucei rhodesiense STIB900; type: functional, organism-based
Summary of the method: (§1)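 Run in vitro against T. b. rhodesiense strain STIB900 or P. falciparum strain K1. Values are from duplicate determinations.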

[2] = tested on: L6; experiment: Cytotoxicity against rat L6 cells; type: functional, cell-based
[3] = tested on: Plasmodium falciparum; experiment: Antiprotozoal activity against Plasmodium falciparum K1; type: functional, organism-based; summary of the method: as §1
[4] = tested on: Mus musculus; experiment: Antiprotozoal activity in mouse infected with Trypanosoma brucei rhodesiense STIB900 measured as average days of survival at 100 mg/kg, po; type: organism-based; set-up: dose 100 mg/kg, route oral; settings: in vivo
Summary of the method: (§2)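 Acute STIB900 mouse model. Dosing ran for 4 days, given ip or po. The read-out was average days of survival post infection. Mice surviving 60 days parasite-free were scored as cures. Untreated infected mice served as controls.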

[5] = tested on: Mus musculus; experiment: Antiprotozoal activity in mouse infected with Trypanosoma brucei rhodesiense STIB900 measured as average days of survival at 25 mg/kg, po; type: functional; summary of the method: as §2
[6] = tested on: Mus musculus; experiment: Antiprotozoal activity in mouse infected with Trypanosoma brucei rhodesiense STIB900 measured as survival upto 60 days at 25 mg/kg, po; type: functional, organism-based; set-up: dose 25 mg/kg
Summary of the method: (§3)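 Acute mouse model of T. b. rhodesiense STIB900 infection. Compound was given for 4 days, either intraperitoneally or orally, at the stated dose, with untreated infected controls. Read-outs were the number of mice alive and parasite-free at 60 days and the average days of survival.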

[7] = tested on: Mus musculus; experiment: Antiprotozoal activity in mouse infected with Trypanosoma brucei rhodesiense STIB900 measured as average days of survival at 5 mg/kg, ip; type: functional; settings: route intraperitoneal; summary of the method: as §2
[8] = tested on: Mus musculus; experiment: Antiprotozoal activity in mouse infected with Trypanosoma brucei rhodesiense STIB900 measured as survival upto 60 days at 5 mg/kg, ip; type: functional, organism-based; set-up: dose 5 mg/kg; summary of the method: as §3
[9] = tested on: Mus musculus; experiment: Antiprotozoal activity in mouse infected with Trypanosoma brucei rhodesiense STIB900 measured as average days of survival at 20 mg/kg, ip; type: functional; settings: route intraperitoneal; summary of the method: as §2
[10] = tested on: Mus musculus; experiment: Antiprotozoal activity in mouse infected with Trypanosoma brucei rhodesiense STIB900 measured as survival upto 60 days at 20 mg/kg, ip; type: functional, organism-based; set-up: dose 20 mg/kg; summary of the method: as §3
[11] = Half life in B6C3F1 mouse liver microsome; type: ADME; settings: liver microsomes
Summary of the method: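 Pooled male B6C3F1 mouse liver microsomes (0.5 mg/mL protein) in 100 mM phosphate pH 7.4 with 5 mM MgCl2 and 0.5% DMSO, run in duplicate. After 3 min preincubation at 37 °C, 2 mM NADPH started the reaction. Acetonitrile quench at 0–30 min, then LC-MS/MS (positive MRM). t1/2 = 0.693/slope of ln % parent remaining versus time.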

[12] = tested on: Mus musculus; experiment: Antiprotozoal activity in mouse infected with Trypanosoma brucei rhodesiense STIB900 measured as survival upto 60 days at 100 mg/kg, po; type: functional, organism-based; set-up: dose 100 mg/kg; summary of the method: as §3

Compound	IC50 [1] [µM]	IC50 [2] [µM]	IC50 [3] [µM]	Survival [4] [days]	Survival [5] [days]	Activity [6]	Survival [7] [days]	Activity [8]	Survival [9] [days]	Activity [10]	half-life [11] [h]	Activity [12]
N=C(NO)c1ccc(-c2ccc(-c3ccc(/C(N)=N\O)cc3)nc2)cc1	9.3	> 184	7.6	> 35.75								
N=C(NO)c1ccc(-c2ccc(-c3ccc(/C(N)=N\O)cc3)cc2C(F)(F)F)cc1	29.9	13.3	3.1		9	inactive						
N=C(N)c1ccc(-c2ccc(-c3ccc(C(=N)N)cn3)cc2)nc1	0.047		0.01				>60					
N=C(N)c1ccc(-c2ccc(-c3ccc(C(=N)N)cc3)c(F)c2)cc1	0.002		0.001				>51.75	inactive				
COc1cc(-c2ccc(C(=N)N)cc2)c(OC)cc1-c1ccc(C(=N)N)cc1	0.015	> 100	0.037				>51.75					
N=C(N)c1ccc(-c2ccc(-c3ccc(C(=N)N)cc3)nc2)cc1	0.002		0.01				>42		>60	Active		
CON=C(N)c1ccc(-c2ccc(-c3ccc(C(N)=NOC)cc3)cc2)cc1				20.75							> 1.5	
N=C(N)c1ccc(OCCCCCOc2ccc(C(=N)N)cc2)cc1 [PENTAMIDINE]									>42.75	inactive		
N=C(NO)c1ccc(-c2ccc(-c3ccc(/C(N)=N\O)cc3)cc2F)cc1		29.1	0.925		22.25	inactive						
CONC(=N)c1ccc(-c2ccc(-c3ccc(C(=N)NOC)cc3)c(F)c2)cc1	51.5	8.5	4.2		37.25	inactive					> 1.5	
N=C(N)c1ccc(-c2ccc(-c3ccc(C(=N)N)o3)cc2)cc1	0.005	56.1	0.001						21.25	inactive		
CONC(=N)c1ccc(-c2ccc(-c3ccc(C(=N)NOC)cc3)o2)cc1 [PAFURAMIDINE]					>60						< 0.25	
N=C(N)c1ccc(-c2ccc(-c3ccc(C(=N)N)o3)cn2)cc1	0.002	30.9	0.01				>41.75		>53.5			
CONC(=N)c1ccc(-c2cnc(-c3ccc(C(=N)NOC)cc3)nc2)cc1	49	> 177	5.7		12.5	inactive					> 1.5	
N=C(NO)c1ccc(-c2ccc(-c3ccc(/C(N)=N/O)cc3)cc2)o1	67		6.6		16	inactive						
N=C(N)c1ccc(-c2ccc(-c3ccc(C(=N)N)cc3)o2)cc1 [FURAMIDINE]							35.5	inactive	>52.5	inactive		
CONC(=N)c1ccc(-c2ccc(-c3ccc(C(=N)NOC)cc3)c(C(F)(F)F)c2)cc1	36.9	42.2	3.8		7.25	inactive						
N=C(N)c1ccc(-c2cnc(-c3ccc(C(=N)N)cc3)nc2)cc1			0.0005				23.5	inactive				
N=C(NO)c1ccc(-c2ccc(-c3ccc(/C(N)=N\O)cc3)cc2)cc1	22.8	> 211	> 11.8	24.75								inactive
CONC(=N)c1ccc(-c2ccc(-c3ccc(C(=N)NOC)cc3)cc2)cc1	13.8	118	0.371									inactive
CONC(=N)c1ccc(-c2ccc(-c3ccc(C(=N)NOC)cn3)cc2)nc1	82.9	> 158	1.2		12	inactive					> 1.5	
N=C(N)c1ccc(-c2ccc(-c3ccc(C(=N)N)cc3)c(C(F)(F)F)c2)cc1	0.048	9.4	0.015				17.25	inactive				
N=C(N)c1ccc(-c2ccc(-c3ccc(C(=N)N)cc3)cc2)cc1	0.005		0.001						>47.75			
CO/N=C(\N)c1ccc(-c2ccc(-c3ccc(C(=N)NOC)cc3)cc2)o1	24	> 205	1.6		6.25	inactive						
CO/N=C(/N)c1ccc(-c2ccc(-c3ccc(C(=N)NOC)cc3)nc2)cc1	34.7	> 166	3.2		>42.75	inactive					0.917	

Source: ChEMBL document CHEMBL1146034, “Synthesis, DNA affinity, and antiprotozoal activity of linear dications: Terphenyl diamidines and analogues” (J Med Chem, 2006)
